Source: ChEMBL document CHEMBL1136633, “Synthesis and thrombolytic activity of fibrinogen fragment related cyclopeptides” (Bioorg Med Chem Lett, 2003)
Where a SMILES comes first, the peptide text is derived from it.

Assays:
[1] = In vitro stability to pepsin promoting hydrolysis after 64h incubation time; assay type: ADME; conditions: read-out: Degradation
In short: (§1)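 Test compound (10 mg) dissolved in 1 mL phosphate buffer pH 8, then 0.5 mg pepsin or trypsin added. Mixture held at 37 °C. Remaining compound was measured hourly by HPLC using 25% CH₃OH in water with 0.1% CF₃COOH, and percent degradation was derived.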

[2] = In vitro stability to pepsin promoting hydrolysis after 84 hr incubation time; assay type: ADME; conditions: read-out: Degradation; in short: as §1
[3] = In vitro stability to trypsin promoting hydrolysis after 64h incubation time; assay type: ADME; conditions: read-out: Degradation; in short: as §1
[4] = In vitro stability to trypsin promoting hydrolysis after 84 hr incubation time; assay type: ADME; conditions: read-out: Degradation; in short: as §1
Rattus norvegicus [5] = assay: In vivo thrombolytic activity at a dose of 10.0 mg in male rat; assay type: functional
In short: (§2)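 Rat arterial-venous shunt. Arterial blood (1.0 mL) from the right carotid was collected onto a stainless steel helix for 15 min to form a thrombus, which was weighed. The helix was placed in a heparin-filled (50 IU/mL in NS) polyethylene shunt to the left jugular vein. Heparin was injected, then compound. Blood circulated 90 min and the helix was reweighed. Readout was thrombus mass reduction; N=8, NS vehicle, ANOVA.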

Rattus norvegicus [6] = assay: In vivo thrombolytic activity at a dose of 20.0 mg in male rat; assay type: functional; in short: as §2
Rattus norvegicus [7] = assay: In vivo thrombolytic activity at a dose of 5.0 mg in male rat; assay type: functional; in short: as §2
[8] = In vitro stability to pepsin promoting hydrolysis after 1 hr incubation time; assay type: ADME; conditions: read-out: Degradation; in short: as §1
[9] = In vitro stability to pepsin promoting hydrolysis after 2 hr incubation time; assay type: ADME; conditions: read-out: Degradation; in short: as §1
[10] = In vitro stability to pepsin promoting hydrolysis after 8 hr incubation time; assay type: ADME; conditions: read-out: Degradation; in short: as §1
[11] = In vitro stability to trypsin promoting hydrolysis after 1 hr incubation time; assay type: ADME; conditions: read-out: Degradation; in short: as §1
[12] = In vitro stability to trypsin promoting hydrolysis after 2 hr incubation time; assay type: ADME; conditions: read-out: Degradation; in short: as §1
[13] = In vitro stability to trypsin promoting hydrolysis after 8 hr incubation time; assay type: ADME; conditions: read-out: Degradation; in short: as §1

SMILES	metabolised at 64 h [1] [%]	metabolised at 84 h [2] [%]	metabolised at 64 h [3] [%]	metabolised at 84 h [4] [%]	Activity (Rattus norvegicus [7]) [mg]	metabolised at 1 h [8] [%]	metabolised at 2 h [9] [%]	metabolised at 8 h [10] [%]	metabolised at 1 h [11] [%]	metabolised at 2 h [12] [%]	metabolised at 8 h [13] [%]	other results
C[C@@H]1NC(=O)[C@H](CCCCN)NC(=O)CNC(=O)[C@H](CCCN=C(N)N)NC(=O)[C@@H]2CCCN2C1=O	0	10	0	20								
C[C@@H]1NC(=O)[C@@H](CCCCN)NC(=O)CNC(=O)[C@@H](CCCN=C(N)N)NC(=O)[C@@H]2CCCN2C1=O					11.86							Activity (Rattus norvegicus [5]): 17.31 mg; Activity (Rattus norvegicus [6]): 18.88 mg
C[C@@H]1NC(=O)[C@H](CCCCN)NC(=O)[C@H](CCCCN)NC(=O)[C@H](CCCN=C(N)N)NC(=O)[C@@H]2CCCN2C1=O	0	30	0	35								
C[C@@H]1NC(=O)[C@@H](CCCCN)NC(=O)[C@H](CCCCN)NC(=O)[C@@H](CCCN=C(N)N)NC(=O)[C@@H]2CCCN2C1=O					6.13							
C[C@@H]1NC(=O)[C@H](CCCCN)NC(=O)[C@H](CCC(N)=O)NC(=O)[C@H](CCCN=C(N)N)NC(=O)[C@@H]2CCCN2C1=O	0	25	0	20								
C[C@@H]1NC(=O)[C@@H](CCCCN)NC(=O)[C@H](CCC(N)=O)NC(=O)[C@@H](CCCN=C(N)N)NC(=O)[C@@H]2CCCN2C1=O					9.68							
C[C@@H]1NC(=O)[C@H](CCCN=C(N)N)NC(=O)[C@@H]2CCCN2C(=O)[C@H](C)NC(=O)[C@H](CCCCN)NC1=O	0	40	0	38								
C[C@@H]1NC(=O)[C@@H](CCCN=C(N)N)NC(=O)[C@@H]2CCCN2C(=O)[C@H](C)NC(=O)[C@@H](CCCCN)NC1=O					10.62							
C[C@H](N)C(=O)N[C@@H](CCCN=C(N)N)C(=O)N1CCC[C@H]1C(=O)N[C@@H](C)C(=O)N[C@@H](CCCCN)C(=O)O (H-ARPAK-OH)					6.07	10	50	98	79	95	99	
C[C@H](NC(=O)[C@@H]1CCCN1C(=O)[C@H](CCCN=C(N)N)NC(=O)CN)C(=O)N[C@@H](CCCCN)C(=O)O (H-GRPAK-OH)					9.31	56	75	93	25	77	98	Activity (Rattus norvegicus [5]): 13.17 mg; Activity (Rattus norvegicus [6]): 16.81 mg
C[C@H](NC(=O)[C@@H]1CCCN1C(=O)[C@H](CCCN=C(N)N)NC(=O)[C@@H](N)CCCCN)C(=O)N[C@@H](CCCCN)C(=O)O (H-KRPAK-OH)					0.28	50	80	95	30	70	96	
C[C@H](NC(=O)[C@@H]1CCCN1C(=O)[C@H](CCCN=C(N)N)NC(=O)[C@@H](N)CCC(N)=O)C(=O)N[C@@H](CCCCN)C(=O)O (H-QRPAK-OH)					7.02	45	78	92	20	72	95	
